In ChEMBL document CHEMBL3792321, “Potentiation of Francisella Resistance to Conventional Antibiotics through Small Molecule Adjuvants” (Medchemcomm, 2016):
In brackets after ≈: the same amount, converted by molar mass. Activity calls are given as the source filed them. The rule behind the calls is not given here.

Assays:
[1] = Effect on growth of Francisella philomiragia ATCC 25015 after 48 hrs
Procedure, shortened: (§1)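 Cultures grown 24 h were diluted to 5 × 10^5 CFU/mL in CAMHB with 2% IsoVitaleX (F. philomiragia) or TSB-C (F. novicida). Compound came from a 100 mM DMSO stock, starting at 200 µM, in twofold serial dilutions over 12 wells. Plates were incubated stationary at 37°C for 48 h. MIC was the lowest concentration with no bacterial growth.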

[2] = Potentiation of streptomycin-induced antibacterial activity against Francisella philomiragia ATCC 25015 assessed as MIC of streptomycin at 50 uM after 48 hrs (reference value: 4 ug/ml); assay type: functional; details: ATCC 25015, 48 h
Procedure, shortened: (§2)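 Inocula were 5 × 10^5 CFU/mL in CAMHB with 2% IsoVitaleX (F. philomiragia) or TSB-C (F. novicida). Adjuvant from a 100 mM DMSO stock was held at one fixed concentration; the control had no adjuvant. Antibiotic started at 2–2,048 µg/mL in twofold serial dilutions. Incubation was stationary at 37°C for 48 h. Antibiotic MIC was the lowest concentration with no growth, compared with and without adjuvant.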

[3] = Potentiation of gentamicin-induced antibacterial activity against Francisella philomiragia ATCC 25015 assessed as MIC of gentamicin at 50 uM after 48 hrs (reference value: 0.5 ug/ml); assay type: functional; details: ATCC 25015, 48 h; procedure, shortened: as §2
[4] = Potentiation of azithromycin-induced antibacterial activity against Francisella philomiragia ATCC 25015 assessed as MIC of azithromycin at 50 uM after 48 hrs (reference value: 4 ug/ml); assay type: functional; details: ATCC 25015, 48 h; procedure, shortened: as §2
[5] = Potentiation of colistin-induced antibacterial activity against Francisella philomiragia ATCC 25015 assessed as MIC of colistin at 50 uM after 48 hrs (reference value: 256 ug/ml); assay type: functional; details: ATCC 25015, 48 h; procedure, shortened: as §2
[6] = Potentiation of colistin-induced antibacterial activity against Francisella philomiragia ATCC 25015 assessed as reduction of colistin MIC at 50 uM after 48 hrs relative to control; assay type: functional; procedure, shortened: as §2
[7] = microbe, parasite or virus in culture; assay type: functional; details: Francisella philomiragia, ATCC 25015, 48 h
[8] = Effect on growth of Francisella novicida U112 after 48 hrs; details: francisella tularensis subsp. novicida u112, 48 h; procedure, shortened: as §1
[9] = Potentiation of gentamicin-induced antibacterial activity against Francisella novicida U112 assessed as MIC of gentamicin at 50 uM after 48 hrs (reference value: 1 ug/ml); assay type: functional, Francisella tularensis subsp. novicida U112; details: Francisella tularensis; procedure, shortened: as §2
[10] = Potentiation of azithromycin-induced antibacterial activity against Francisella novicida U112 assessed as MIC of azithromycin at 50 uM after 48 hrs (reference value: 2 ug/ml); assay type: functional, Francisella tularensis subsp. novicida U112; details: Francisella tularensis; procedure, shortened: as §2
[11] = microbe, parasite or virus in culture; assay type: functional, Francisella tularensis subsp. novicida U112; details: Francisella tularensis, 48 h
[12] = Potentiation of azithromycin-induced antibacterial activity against Francisella philomiragia ATCC 25015 assessed as reduction of azithromycin MIC at 50 uM after 48 hrs relative to control; assay type: functional; procedure, shortened: as §2
[13] = system: Francisella tularensis subsp. novicida U112; test: Potentiation of azithromycin-induced antibacterial activity against Francisella novicida U112 assessed as reduction of azithromycin MIC at 50 uM after 48 hrs relative to control; assay type: functional; procedure, shortened: as §2
[14] = Potentiation of FR900098-induced antibacterial activity against Francisella philomiragia ATCC 25015 assessed as reduction of FR900098 MIC at 50 uM after 48 hrs relative to control; assay type: functional; procedure, shortened: as §2
[15] = Potentiation of gentamicin-induced antibacterial activity against Francisella philomiragia ATCC 25015 assessed as reduction of gentamicin MIC at 50 uM after 48 hrs relative to control; assay type: functional; procedure, shortened: as §2
[16] = Potentiation of streptomycin-induced antibacterial activity against Francisella philomiragia ATCC 25015 assessed as reduction of streptomycin MIC at 50 uM after 48 hrs relative to control; assay type: functional; procedure, shortened: as §2
[17] = Effect on growth of Francisella philomiragia ATCC 25015 assessed as growth delay at 50 uM after 8 to 12 hrs by time kill assay
Procedure, shortened: (§3)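 F. philomiragia from 24 h CAMHB/2% IsoVitaleX cultures was inoculated to 5 × 10^5 CFU/mL, with compound or as an untreated control. Tubes were shaken at 37°C. Samples taken at 8, 12, 16, 20 and 24 h were serially diluted and plated on cysteine heart agar with 5% rabbit blood. Plates were incubated at 37°C for 24–36 h, and CFU were counted.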

[18] = Effect on growth of Francisella philomiragia ATCC 25015 at 50 uM after 16 hrs by time kill assay; procedure, shortened: as §3
[19] = Potentiation of colistin-induced antibacterial activity against Francisella novicida U112 assessed as reduction of colistin MIC at 50 uM after 48 hrs relative to control; assay type: functional, Francisella tularensis subsp. novicida U112; procedure, shortened: as §2
[20] = Potentiation of colistin-induced antibacterial activity against Francisella novicida U112 assessed as reduction of colistin MIC at 100 uM after 48 hrs; assay type: functional, Francisella tularensis subsp. novicida U112; procedure, shortened: as §2

Compound | MIC [1] [µM] | MIC [2] [µg/mL] | MIC [3] [µg/mL] | MIC [4] [µg/mL] | MIC [5] [µg/mL] | fold change (FC) [6] | MIC [7] [µg/mL] | MIC [8] [µg/mL] | MIC [9] [µg/mL] | MIC [10] [µg/mL] | MIC [11] [µg/mL] | fold change (FC) [12] | Activity [13] | fold change (FC) [14] | fold change (FC) [15] | fold change (FC) [16] | Activity [17] | Activity [18] | fold change (FC) [19] | fold change (FC) [20]
CCCCc1ccc(C(=O)NCCCc2c[nH]c3ccccc23)cc1 | > 200 | 4 | 0.25 | 2 | 64 | 4 | – | – | – | – | – | – | – | – | – | – | – | – | – | –
CCSC(=O)N1CCc2ccccc21 | > 200 | 4 | 0.5 | 0.5 | 256 | – | 1020 (≈ 4.94 mM) | > 200 | 4 | 0.125 | 1020 (≈ 4.94 mM) | 8 | Active | – | – | – | – | – | – | –
CCCCCc1ccc(C2=NCCO2)cc1 | 200 (≈ 43.5 µg/mL) | 8 | 1 | 2 | 512 | – | < 64 | – | – | – | – | – | – | 16 | – | – | – | – | – | –
Cc1cc2nc(N)[nH]c2cc1C | > 200 | 1 | 0.125 | 4 | 32 | – | 1020 (≈ 6.35 mM) | > 200 | 1 | 2 | 1020 (≈ 6.35 mM) | – | – | – | 4 | 4 | – | – | – | –
CCCCc1ccc(C(=O)NCCc2c[nH]c3ccccc23)cc1 | > 200 | 4 | 0.25 | 0.5 | 8 | – | 1020 (≈ 3.2 mM) | > 200 | 4 | 1 | 512 (≈ 1.6 mM) | – | – | – | – | – | Toxic | Non-toxic | 2 | 16
